From ChEMBL document CHEMBL4513216, “Probing the Open Global Health Chemical Diversity Library for Multistage-Active Starting Points for Next-Generation Antimalarials” (ACS Infect Dis, 2020)

Assay: Toxicity liver stage against HepG2, at 10uM
Type: cell-based
Design: test concentration 10 uM, cell line HepG2-A16-CD81EGFP
Conditions: human, HepG2-A16-CD81EGFP cells; read-out: INHIBITION
Outline: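 Uninfected HepG2-A16-CD81EGFP cells, 3 × 10^3 per well, 1536-well, plated on prespotted compound at 10 μM final, parasite-free screening media added to match infected plates; puromycin 10 μM positive, DMSO 0.5% negative; run in parallel with 48 h PbLuc assay at 37 °C, 5% CO2; viability by CellTiter-Glo luminescence, normalized to controls.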

Compound | cytotoxicity at 10 µM [%]
N#Cc1cccc(OCCN2CCOC(Cn3cccn3)C2)c1 (stereo unspecified) | -1.3
Cc1ccccc1CNC(=O)N1C[C@@H]2C[C@H](C(=O)N3CCCC3)[C@H](C1)O2 | 5.68
CCC1(C(=O)O)CCCN(C(=O)c2ccc(O)c(Cl)c2)C1 (stereo unspecified) | -8.87
NC(=O)c1cnc(NCC(=O)NCc2ccccc2)c(Cl)c1 | 3.89
CCOc1ccccc1CN1CCc2nc3ccsc3c(=O)n2CC1 | -5.81
CC(C)NC(=O)N1CCN2C(=O)OC[C@H]2C1 | 4.62
O=C1CCC(c2nc(C3CCNCC3)no2)N1 (stereo unspecified) | -3.96
Cn1cccc1C(=O)NC(C)(C(N)=O)c1cccc(C(F)(F)F)c1 (stereo unspecified) | 3.61
CC(C)C(Sc1nnnn1-c1ccccc1)C(=O)NCc1cccnc1 (stereo unspecified) | -3.02
NC(=O)c1cccc(CCNCc2cnc(C3CCC3)s2)c1 | 21.9
COCCOCC(=O)NCc1ccc(N(C)C)nc1 | 8.87
CN1CCCC1c1nnc2n1CCN(S(=O)(=O)c1ccccc1Cl)CC2 (stereo unspecified) | 4.94
Cc1cnn(CC2CCCCN2CCCS(C)(=O)=O)c1 (stereo unspecified) | -10.1
CC(NC(=O)NC1CCN(Cc2ccccn2)CC1)c1ccco1 (stereo unspecified) | 13.9
CCN1C(=O)[C@H]2CN(Cc3cccnc3)C[C@H]2C12CCN(C(C)=O)CC2 | -1.8
CCN(c1ccsc1C(=O)N1CCC(C)CC1)S(=O)(=O)c1ccccc1 | 14.7
CCC(Nc1cccc(Oc2ccccn2)c1)C(N)=O (stereo unspecified) | 9.55
CCCNC(=O)CNc1ccc2c(c1)N(C(=O)OC(C)(C)C)CCC2 | 13
Cc1ccc(C(=O)N2C[C@H]3CCC[C@@]3(COCc3ccncc3)C2)cn1 | 6.64

Compound | cytotoxicity at 10 µM [%]
Cc1ccc(C(=O)N2CCCN(Cc3cccs3)CC2)c(=O)[nH]1 | 1.45
Cc1csc(CNc2cnn(CC(C)C)c2)n1 | -6.63
CN(Cc1cccnc1)CC1CC12CCCC2 (stereo unspecified) | -0.243
O=C(c1ccccc1)N1CCC[C@]2(C[C@@H](OCc3ccccn3)CO2)C1 | -67.5
O=C(NCCN1CCOCC1)c1ccn(-c2ccccc2F)n1 | 7.44
CCNC(=O)NC1CCCN(c2ccc(C)cc2)C1=O (stereo unspecified) | 0.732
CC(C)CN1C(=O)CO[C@@H]2CNC[C@H]21 | -110
NS(=O)(=O)N1CCc2ccc(NC(=O)Cc3ccccc3F)cc21 | 1.17
Cc1nccn1-c1ccc(C(C)NCc2cccn2C)cc1 (stereo unspecified) | 8.61
O=S1(=O)CCCN1Cc1coc(-c2ccc(C(F)(F)F)cc2)n1 | -2.04
CN(CC(N)=O)CC1(c2ccc(Br)cc2)CC1 | 2.17
CCc1cnc(NCc2ccccc2Cn2cccn2)nc1 | -2.45
CCN1CCCN(C(=O)c2ccc(NC(=O)CC(C)C)c(C)c2)CC1 | -8.04
COCCN1C(=O)CC[C@@H]2[C@H]1CCN2C(=O)N(C)C | 10.7
CC(C)CC1SCC(=O)Nc2c1cnn2C1CCCC1 (stereo unspecified) | -2.17
CCOc1ccccc1CC(=O)N1C[C@@H](C(=O)O)[C@H](c2ccncc2)C1 | 9.15
CC(C)OCCCN(Cc1ccncc1)Cc1cccc(F)c1F | -15.3
Cn1c(=O)ccn(CC(=O)Nc2cnccc2O)c1=O | 2.13
O=C(CSc1nccc(-c2ccc3c(c2)OCO3)n1)N1CCOCC1 | -8.3

Compound | cytotoxicity at 10 µM [%]
c1ccc(OCc2cscn2)c(CNC2CCc3ncnn3C2)c1 (stereo unspecified) | -9.42
Cc1nc(C)n(CC2CCCN(CC(=O)N3CCCC3)C2)n1 (stereo unspecified) | -8.31
c1ccc(-c2ncc(CN3CCCCC3CCn3cccn3)cn2)nc1 (stereo unspecified) | -3.34
CC(C)n1cnnc1CNC(=O)CCCOc1ccccc1Cl | -3.51
COc1ccc(CN2C[C@@H]3COC[C@@H](N4CCN(C)CC4)[C@@H]3C2)cc1 | -103
O=C(NC1CC1)[C@H]1C[C@H]2OCC[C@H]2N(CC2CC2)C1 | 2.76
Cc1noc(C2CCC3(CCN(C(=O)c4cc(C5CC5)on4)CC3)O2)n1 (stereo unspecified) | 3.1
CCc1nsc(N2CCCN(C(=O)c3ccsc3)CC2)n1 | 5.73
COC(=O)c1ccc(NC(=O)[C@@H]2CCCN2C(=O)c2ccco2)s1 | -3.45
CCN(CC)c1nc(C)cc(C(=O)Nc2cccc(C(N)=O)c2)n1 | 14.9
CC(N)Cc1ccccc1Sc1ccc(O)cc1 (stereo unspecified) | 3.76
CC(=O)N[C@@H]1CN(C(=O)c2cc(C)oc2C)C[C@H]1c1ccc(C)o1 | -10.6
O=C(NCc1cccc2cccnc12)N1CCC(n2cncn2)CC1 | 0.722
CC(C)N(CC(N)=O)Cc1csc(C(C)(C)C)n1 | -5.13
Cc1cnn(CCNCc2ccc(OCc3csc(C)n3)cc2)c1 | -6.32
Cc1noc(C)c1-c1cc(CCC2CN(C(=O)C(C)C)CCO2)ncn1 (stereo unspecified) | 4.16
COCC(c1cccc(C(F)(F)F)c1)N(C)C(=O)c1ccccn1 (stereo unspecified) | -12
CN(C)C1CCCN(C(=O)NCCC(=O)N2CCCCCC2)C1 (stereo unspecified) | -6.45
